Assay results: ChEMBL document CHEMBL5346942, “Identification and analysis of small molecule inhibitors of FosB from Staphylococcus aureus” (RSC Med Chem, 2023)
In brackets after ≈: the same amount, converted by molar mass.

Columns and labels:
HepG2 = experiment: Cytotoxicity against human HepG2 cells assessed as reduction in cell viability at 64 ug/ml incubated for 24 hrs by resazurin dye based fluorescence analysis; type: toxicity; settings: hepg2, 24 h, dose 64 µg/ml
Outline: (§1)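 HEK-293 or HepG2 cells grown in DMEM with 10% FBS and 1% penicillin/streptomycin at 37 °C, 5% CO2. Positive control was 1% Triton X-100. Viability read by resazurin (2 mM stock) added for 24 h, measuring resorufin fluorescence.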

HEK293 = experiment: Cytotoxicity against HEK293 cells assessed as reduction in cell viability at 64 ug/ml incubated for 24 hrs by resazurin dye based fluorescence analysis; type: toxicity; settings: human, hek293, 24 h, dose 64 µg/ml; outline: as §1
Staphylococcus aureus [1] = experiment: Antibacterial activity against Staphylococcus aureus JE2 harboring […] assessed as fosfomycin MIC at 128 ug/ml incubated overnight by double dilution method; type: functional; settings: dose 128 µg/ml
Outline: (§2)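 S. aureus JE2 grown overnight at 37 °C on Mueller–Hinton agar; colonies suspended in MH broth to OD600 ~0.5, diluted 1:1000 and added to serial twofold dilutions of compound (water stocks 10 mg/mL). Incubated overnight at 37 °C; MIC read visually as the well with no growth. Sterile and growth control wells included. For combinations, fosfomycin diluted along one plate axis and inhibitor along the other, before the inoculum was added.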

[2] = target: T1, Metallothiol transferase FosB (Staphylococcus aureus, UniProt Q5HDM4); experiment: Inhibition of Staphylococcus aureus FosB using L-cysteine as substrate assessed as inhibition constant for initial binding event by absorbance based DTNB assay
T1 sequence (Q5HDM4 whole entry): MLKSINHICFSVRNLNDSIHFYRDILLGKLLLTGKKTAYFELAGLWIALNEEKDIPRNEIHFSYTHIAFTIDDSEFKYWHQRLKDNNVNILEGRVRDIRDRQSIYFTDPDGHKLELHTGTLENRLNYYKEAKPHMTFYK

Staphylococcus aureus [3] = experiment: Antibacterial activity against Staphylococcus aureus JE2 harboring […] assessed as reduction in bacterial growth incubated overnight by double dilution method; type: functional; outline: as §2
Staphylococcus aureus [4] = experiment: Antibacterial activity against Staphylococcus aureus JE2 harboring […] assessed as reduction in bacterial growth incubated overnight in presence of fosfomycin by double dilution method; type: functional; outline: as §2
[5] = target: T1, Metallothiol transferase FosB; experiment: Competitive inhibition of Staphylococcus aureus FosB using L-cysteine as substrate assessed as inhibition constant for initial binding event by absorbance based DTNB assay
Staphylococcus aureus [6] = experiment: Antibacterial activity against Staphylococcus aureus harboring FosB; type: functional; outline: as §2
Staphylococcus aureus [7] = experiment: Antibacterial activity against Staphylococcus aureus lacking FosB; type: functional
[8] = target: T1, Metallothiol transferase FosB; experiment: Parabolic competitive inhibition of Staphylococcus aureus FosB using L-cysteine as substrate assessed as inhibition constant for initial binding event by absorbance based DTNB assay
Outline: (§3)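 FosB from S. aureus, steady-state Michaelis–Menten kinetics with L-cysteine as the thiol co-substrate (instead of BSH) and varied fosfomycin. Rates read by absorbance-based DTNB assay at several fixed inhibitor concentrations. Initial velocities globally fit to a parabolic competitive model (two inhibitor molecules bind). Ki1 is the first binding event, Ki2 the second.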

[9] = target: T1, Metallothiol transferase FosB; experiment: Parabolic competitive inhibition of Staphylococcus aureus FosB using L-cysteine as substrate assessed as inhibition constant for second binding event by absorbance based DTNB assay; outline: as §3

O=C(O)CCP(=O)(O)O
Activity (HepG2): Non-Toxic
Activity (HEK293): Non-Toxic

O=P(O)(O)CCP(=O)(O)O
Activity (HepG2): Non-Toxic
Activity (HEK293): Non-Toxic

CC(C)[C@H](O)P(=O)(O)O
MIC (Staphylococcus aureus [1]): 8 µg/mL
Ki [2]: 3.58 mM
Activity (HepG2): Non-Toxic
Activity (HEK293): Non-Toxic
MIC (Staphylococcus aureus [3]): > 128 µg/mL
MIC (Staphylococcus aureus [4]): > 128 µg/mL

C[C@H](CO)P(=O)(O)O
MIC (Staphylococcus aureus [1]): 8 µg/mL
Ki [2]: 5.29 mM
Activity (HepG2): Non-Toxic
Activity (HEK293): Non-Toxic
MIC (Staphylococcus aureus [3]): > 128 µg/mL
MIC (Staphylococcus aureus [4]): > 128 µg/mL

CC[C@@H](O)P(=O)(O)O
MIC (Staphylococcus aureus [1]): 8 µg/mL
Ki [2]: 1.57 mM
Activity (HepG2): Non-Toxic
Activity (HEK293): Non-Toxic
MIC (Staphylococcus aureus [4]): > 128 µg/mL

C[C@@H](C(=O)O)P(=O)(O)O
MIC (Staphylococcus aureus [1]): 8 µg/mL
Activity (HepG2): Non-Toxic
Activity (HEK293): Non-Toxic
MIC (Staphylococcus aureus [3]): > 128 µg/mL
MIC (Staphylococcus aureus [4]): > 128 µg/mL
Ki [5]: 0.43 mM

C[C@@H]1O[C@@H]1P(=O)(O)O [FOSFOMYCIN]
Activity (HepG2): Non-Toxic
Activity (HEK293): Non-Toxic
MIC (Staphylococcus aureus [3]): > 128 µg/mL
MIC (Staphylococcus aureus [6]): 64 µg/mL (≈ 464 µM)
MIC (Staphylococcus aureus [7]): 0.5 µg/mL (≈ 3.62 µM)

O=C(O)CP(=O)(O)O [FOSFONET]
MIC (Staphylococcus aureus [1]): 8 µg/mL
Ki [8]: 0.9 mM
Activity (HepG2): Non-Toxic
Activity (HEK293): Non-Toxic
MIC (Staphylococcus aureus [3]): > 128 µg/mL
MIC (Staphylococcus aureus [4]): > 128 µg/mL
Ki [9]: 0.21 mM

CC(C(=O)O)C(=O)O [METHYLMALONIC ACID]
Activity (HepG2): Non-Toxic
Activity (HEK293): Non-Toxic
